Compound activity deposited in PubChem BioAssay by several laboratories.
Only some compounds are listed: those with a hit (about 2.2% of all), similar ones and a draw of the others.
AI-2 QS modul: modulates the Vibrio harveyi AI-2 quorum sensing system. Vibrio harveyi JMH597 AI-2 luminescence/OD600 ratio, 9 h; hits give low values; strain lacks LuxN and CqsS sensors; 0 = neutral-control median. activity change, % at 7.5 µM. actives 0.4% (n = 300,000); in the data active = activity change below about -75%, passing the limit was not always enough; inconclusive = no clear call, values can overlap the other calls;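 note: luminescence divided by OD600 gain over 9 h not by final OD600 alone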
HDAC3 inhib: human HDAC3 inhibition | actives 0.15% (n = 320,000) | AID 2718 | O15379 | inhibition, % at 8.3 µM | recombinant HDAC3, fluorogenic peptide/trypsin coupled, fluorescence; in the data active = inhibition above about 26%, passing the limit was not always enough; inconclusive = no clear call, values can overlap the other calls
Target sequence (O15379 whole entry, looked up): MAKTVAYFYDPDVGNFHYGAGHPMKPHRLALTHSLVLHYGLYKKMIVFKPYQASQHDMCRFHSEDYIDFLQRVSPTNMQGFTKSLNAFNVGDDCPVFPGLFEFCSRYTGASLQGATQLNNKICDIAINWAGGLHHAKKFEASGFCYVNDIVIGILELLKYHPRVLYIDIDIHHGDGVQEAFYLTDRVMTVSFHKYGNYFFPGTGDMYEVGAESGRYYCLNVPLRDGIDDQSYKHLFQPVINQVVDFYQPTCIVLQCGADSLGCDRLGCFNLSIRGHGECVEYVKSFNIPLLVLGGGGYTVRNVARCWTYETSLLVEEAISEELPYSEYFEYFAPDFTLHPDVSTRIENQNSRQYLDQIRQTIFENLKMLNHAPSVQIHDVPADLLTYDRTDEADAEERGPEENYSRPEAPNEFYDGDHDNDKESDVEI
PolyA inh: inhibitors of polyadenylation in S. cerevisiae. S. cerevisiae SKY197-pL101 polyadenylation reporter, beta-gal luminescence; efflux-impaired pdr1/pdr3 knockout yeast; score 100 = 6 SD above DMSO. activity score, % at 12 µM. actives 0.02% (n = 300,000). AID 1875;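 active = lowest replicate activity score at least 50, where 100 means six control SD above control mean; inconclusive = lowest score under 50 but half or more replicates reach 50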;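 note: yeast exposed to compound for 9 h at 30 °C; higher score means more reporter readthrough which indicates perturbed polyadenylation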
Efflux pump mplx: antifungal efflux pump inhibition, Nile Red retention; S. cerevisiae Candida pump triplex; inhibition, % at 10 µM; actives 0.44% (n = 330,000);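 active = plate passing quality check with inhibition over a set limit, or well fluorescence over plate mean plus 4 SD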;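 note: Nile Red retained in pooled yeast measured as flow cytometry median fluorescence; 0% = buffer negative control and 100% = Enniatin B positive control; higher means more Nile Red kept so more efflux inhibition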
T cruzi repl: blocks replication of Trypanosoma cruzi; actives 1.4% (n = 300,000); T. cruzi beta-gal in NIH3T3, luminescence, 90 h; inhibition, % (no concentration beside the values); AID 1885;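 active = mean inhibition across valid replicates above about 55%, limit read from the data; inconclusive = mean below that limit but half or more replicates reach it; inactive = mean below it, under half of replicates reach it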;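 note: signal also drops with host cell toxicity which is not excluded here; 0% = plate median of DMSO wells and 100% = zero luminescence signal; higher percent means less beta-gal luminescence so fewer parasites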
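Test system: β-gal T. cruzi (Tulahuen C4) inside NIH/3T3 cells / Quantity: 5,000 cells/well / Measured by: luminescence from GalScreen with 0.05% NP40, read after 60 min / Medium: DMEM plus 2% FBS / Measure: parasite load inhibition, % / Reagent: Tulahuen C4 trypomastigotes, 5000/well / Schedule: co-culture of at least 90 h after 3 h attachment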
* hit, by the source's call.

Screening Cc1c(C(=O)N2CCCCC2)c(S(=O)(=O)Nc2ccc(F)cc2F)c(C)n1C returned AI-2 QS modul 16, HDAC3 inhib 2, PolyA inh 16, Efflux pump mplx 0 and T cruzi repl -10.
`CCS(=O)(=O)N1CCN(C(C)CCc2ccccc2)CC1` (configuration not stated) gave AI-2 QS modul 30, HDAC3 inhib 1, PolyA inh -4, Efflux pump mplx 0 and T cruzi repl 17.
`CCCCNc1c(-c2ccc(SC3CCCCC3)cc2)nc2ccccn12` gave AI-2 QS modul 13, HDAC3 inhib -11, PolyA inh 20, Efflux pump mplx 0 and T cruzi repl 71*.
For O=C1NCCCC1C(=O)N/N=C/c1ccc(Cl)cc1 (configuration not stated) the results were AI-2 QS modul -49, HDAC3 inhib 1, PolyA inh -3, Efflux pump mplx 0 and T cruzi repl -4.
CC(C)(C)c1cc(CN2CCCC(O)C2)c(O)c(C(C)(C)C)c1 (configuration not stated) was read as AI-2 QS modul -2, HDAC3 inhib 36*, PolyA inh 22, Efflux pump mplx 0 and T cruzi repl -5.
For Cc1ccc2[nH]c(C)c(/C=N/Nc3nc4ccccc4s3)c2c1 the results were AI-2 QS modul 50, HDAC3 inhib 0, PolyA inh 5, Efflux pump mplx 0 and T cruzi repl 61*.
Screening CC(=O)OCC1O[C@@H](O[C@@H]2C[C@H]3C(C)(C)[C@H](OC(C)=O)CC[C@]3(C)[C@H]3CC[C@]45C[C@]4(CC[C@H]5[C@@H](C)C[C@@H](O)[C@H](O)C(C)(C)O)[C@@]32C)[C@H](O)[C@@H](O)[C@@H]1O (some centres not stated) returned AI-2 QS modul 35, HDAC3 inhib 42*, PolyA inh -5, Efflux pump mplx 0 and T cruzi repl 43.
`Cc1ccn2c(Nc3ccccc3)c(-c3ccccn3)nc2c1` gave AI-2 QS modul 19, HDAC3 inhib 5, PolyA inh -18, Efflux pump mplx 0 and T cruzi repl 62*.
Screening Nc1nonc1-n1nnc(C(=O)N/N=C/c2ccc(OCc3ccccc3)cc2)c1COc1ccc(F)cc1 returned AI-2 QS modul 7, HDAC3 inhib -1, PolyA inh 24, Efflux pump mplx 0 and T cruzi repl 21.
For O=C(CNC(=S)N(Cc1ccccc1)Cc1ccccc1F)NCCc1ccc(Cl)cc1 the results were AI-2 QS modul 37, HDAC3 inhib 2, PolyA inh -26, Efflux pump mplx 0 and T cruzi repl 85*.
`O=C(CCN1CCN(c2ccccc2)CC1)N/N=C/c1ccc([N+](=O)[O-])o1` gave AI-2 QS modul 10, HDAC3 inhib 10, PolyA inh -3, Efflux pump mplx 0 and T cruzi repl 96*.
`COc1cccc(C2C([N+](=O)[O-])=C(N)Oc3cc(C)oc(=O)c32)c1` (configuration not stated) gave AI-2 QS modul 13, HDAC3 inhib 0, PolyA inh 15, Efflux pump mplx 0 and T cruzi repl -8.
`OC(CNCC(c1ccc(Cl)cc1Cl)c1c[nH]c2ccccc12)c1ccccc1` (configuration not stated) gave AI-2 QS modul 37, HDAC3 inhib -4, PolyA inh 15, Efflux pump mplx 0 and T cruzi repl 82*.
Screening O=C(COc1ccccc1)NC(=S)Nc1ccc2c(c1)Cc1ccccc1-2 returned AI-2 QS modul 13, HDAC3 inhib -6, PolyA inh 6, Efflux pump mplx 0 and T cruzi repl 61*.
CCOc1ccc(NS(=O)(=O)c2ccc(C)c(C(=O)NCCCn3ccnc3)c2)cc1 was read as AI-2 QS modul 20, HDAC3 inhib 2, PolyA inh 20, Efflux pump mplx 0 and T cruzi repl 3.
For c1ccc2oc(-c3[nH]ncc3CN3CCSCC3)cc2c1 the results were AI-2 QS modul 13, HDAC3 inhib -6, PolyA inh 2, Efflux pump mplx 0 and T cruzi repl 7.
Oc1c(Cl)cc(CN2CCCCC2)c2cccnc12 was read as AI-2 QS modul 11, HDAC3 inhib 2, PolyA inh -1, Efflux pump mplx 0 and T cruzi repl 53.
Cc1nc(SCC(=O)N2CCCCCC2)[nH]c(=O)c1C was read as AI-2 QS modul 15, HDAC3 inhib -2, PolyA inh -22, Efflux pump mplx 0 and T cruzi repl -6.
Screening Cc1ccc(C(=O)C[n+]2cccc3ccccc32)cc1 returned AI-2 QS modul 8, HDAC3 inhib -3, PolyA inh 1, Efflux pump mplx 0 and T cruzi repl 59*.
Screening COCC1CCN(Cc2cn[nH]c2-c2cc3ccccc3o2)C1 (configuration not stated) returned AI-2 QS modul 24, HDAC3 inhib -4, PolyA inh 15, Efflux pump mplx 0 and T cruzi repl 69*.
`COCCN1CCN(Cc2nc(Cc3ccc(OC)c(OC)c3)no2)CC1` gave AI-2 QS modul 8, HDAC3 inhib 1, PolyA inh -9, Efflux pump mplx 0 and T cruzi repl -4.
For Nc1nnc(SCc2cn3cc(Cl)ccc3n2)s1 the results were AI-2 QS modul 21, HDAC3 inhib 3, PolyA inh 2, Efflux pump mplx 0 and T cruzi repl -26.
Cc1cc(C(=O)N2CCCC(N3CCN(c4ccccc4C)CC3)C2)n(C)n1 (configuration not stated) was read as AI-2 QS modul 6, HDAC3 inhib -2, PolyA inh -8, Efflux pump mplx 0 and T cruzi repl 59*.
`Cc1ccccc1OCC(=O)NCC(=O)N/N=C/c1ccc(Br)o1` gave AI-2 QS modul 19, HDAC3 inhib -5, PolyA inh -1, Efflux pump mplx 0 and T cruzi repl 37.
O=C(Nc1nc2c(F)cc(F)cc2s1)c1ccccn1 was read as AI-2 QS modul 12, HDAC3 inhib 4, PolyA inh -55, Efflux pump mplx 0 and T cruzi repl 61*.
`COc1ccc(C(=O)C2CCCN(Cc3ccc4nonc4c3)C2)c(OC)c1` (configuration not stated) gave AI-2 QS modul 23, HDAC3 inhib -3, PolyA inh -13, Efflux pump mplx 0 and T cruzi repl 70*.
Screening CCC1Oc2ccc(C)cc2N(CC(=O)N(Cc2ccncc2)Cc2ccco2)C1=O (configuration not stated) returned AI-2 QS modul 16, HDAC3 inhib -2, PolyA inh 8, Efflux pump mplx 0 and T cruzi repl 19.
For COC(=O)C1=C(C)NC2=C(C(=O)CCC2)C1c1ccc(-c2ccsc2C(=O)OC)o1 (configuration not stated) the results were AI-2 QS modul -3, HDAC3 inhib 32*, PolyA inh -3, Efflux pump mplx 0 and T cruzi repl 4.
